Series [1] deals with SH-SY5Y. Kind of series: Cytotoxicity against human SH-SY5Y cells assessed as effect on NR uptake at 1 to 10 uM measured after 24 hrs by neutral red uptake assay. The series is classed as cell-based. Conditions: dose 1-10 µM. A digest of the protocol: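 Differentiated SH-SY5Y cells were exposed to compounds at 1 and 10 μM for 24 h. Lysosomal activity was read as neutral red dye uptake and compared with untreated cells. Mean ± SEM of at least three independent experiments run in triplicate.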

For a further series, the target named is T1, MAO-A (Homo sapiens, UniProt P21397).
T1 sequence (P21397 whole entry): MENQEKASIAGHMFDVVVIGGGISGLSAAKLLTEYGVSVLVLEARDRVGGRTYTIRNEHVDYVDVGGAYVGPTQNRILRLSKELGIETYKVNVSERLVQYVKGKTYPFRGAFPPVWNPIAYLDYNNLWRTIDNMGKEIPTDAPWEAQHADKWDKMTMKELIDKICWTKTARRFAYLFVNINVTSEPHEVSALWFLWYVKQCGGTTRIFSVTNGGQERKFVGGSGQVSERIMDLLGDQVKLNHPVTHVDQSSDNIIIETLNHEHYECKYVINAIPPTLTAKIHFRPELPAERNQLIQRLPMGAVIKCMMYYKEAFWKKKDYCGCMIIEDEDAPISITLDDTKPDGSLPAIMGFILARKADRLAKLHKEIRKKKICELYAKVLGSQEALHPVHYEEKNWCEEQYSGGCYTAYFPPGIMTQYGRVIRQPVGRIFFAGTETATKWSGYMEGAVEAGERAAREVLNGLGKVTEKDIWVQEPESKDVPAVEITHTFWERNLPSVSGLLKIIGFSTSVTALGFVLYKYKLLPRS
The series is described as follows: Inhibition of recombinant human MAO-A expressed in baculovirus infected BTI-TN- 5B1-4 insect cells at 10 uM using kynuramine as substrate preincubated for 10 mins in presence of substrate followed by enzyme addition and measured every minute for 30 mins by spectrophotometry analysis relative to control. As to conditions: probe kynuramine, time 40 min. A digest of the protocol:
(§1)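 Recombinant hMAO-A and hMAO-B were assayed with kynuramine as substrate. Percent inhibition was taken at 10 μM, the highest concentration tested. Where the hMAO-A IC₅₀ was not reached, it was taken as 10 μM.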

Series [2] deals with Caco-2. Kind of series: Cytotoxicity against human Caco-2 cells assessed as reduction in cell viability at 10 uM measured after 24 hrs by MTT assay relative to control. The series is classed as cell-based. As to conditions: caco-2, 24 h; call rule not given here. Put shortly: (§2)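 Caco-2 cells, and SH-SY5Y cells first differentiated toward a dopaminergic-like phenotype, were treated for 24 h with compounds at 1 and 10 μM. Metabolic activity was read as MTT reduction to formazan, relative to untreated cells. Mean ± SEM of at least three independent experiments, each in triplicate.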
In general terms: Tetrazolium assays rely on reduction of a dye to a coloured formazan, in cell work by metabolically active cells.

For series [3], the target named is T2, Amine oxidase [flavin-containing] B (Homo sapiens, UniProt P27338).
T2 sequence (P27338 whole entry): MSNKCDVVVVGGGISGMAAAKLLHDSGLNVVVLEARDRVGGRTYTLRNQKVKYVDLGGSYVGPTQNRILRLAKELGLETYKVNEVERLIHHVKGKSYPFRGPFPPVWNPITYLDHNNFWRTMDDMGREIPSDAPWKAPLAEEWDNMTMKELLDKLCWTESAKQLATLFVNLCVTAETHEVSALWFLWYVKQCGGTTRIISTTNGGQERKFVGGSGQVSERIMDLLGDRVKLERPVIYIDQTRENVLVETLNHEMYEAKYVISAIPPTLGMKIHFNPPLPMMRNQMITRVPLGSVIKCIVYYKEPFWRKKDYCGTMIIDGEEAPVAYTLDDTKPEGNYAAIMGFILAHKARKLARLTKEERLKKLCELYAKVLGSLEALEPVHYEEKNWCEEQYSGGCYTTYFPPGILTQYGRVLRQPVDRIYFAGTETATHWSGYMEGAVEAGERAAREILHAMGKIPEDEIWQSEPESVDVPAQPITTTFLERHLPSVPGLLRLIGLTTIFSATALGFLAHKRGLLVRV
The series is described as follows: Inhibition of recombinant human MAO-B expressed in baculovirus infected BTI-TN- 5B1-4 insect cells using kynuramine as substrate preincubated for 10 mins in presence of substrate followed by enzyme addition and measured every minute for 30 mins by spectrophotometry analysis. Type of series: cell-based.

For series [4], the system named is SH-SY5Y. Kind of series: Cytotoxicity against human SH-SY5Y cells assessed as reduction in cell viability at 10 uM measured after 24 hrs by MTT assay relative to control. The series is classed as cell-based. A digest of the protocol: as §2
For series [5], the system named is SH-SY5Y. Kind of series: Cytotoxicity against human SH-SY5Y cells assessed as reduction in cell viability at 1 uM measured after 24 hrs by MTT assay relative to control. Type of series: cell-based. Put shortly:
as §2

For a further series, the species on record is Homo sapiens. Kind of series: Selectivity index, ratio of IC50 for recombinant human MAO-A expressed in baculovirus infected BTI-TN- 5B1-4 insect cells to IC50 for recombinant human MAO-B expressed in baculovirus infected BTI-TN- 5B1-4 insect cells using kynuramine as substrate preincubated for 10 mins in presence of substrate followed by enzyme addition and measured every minute for 30 mins by spectrophotometry analysis. A digest of the protocol: as §1

Series [6] has as its target T3, Amine oxidase [flavin-containing] A (Homo sapiens, UniProt P21397).
T3 sequence (P21397 whole entry): T1 sequence (P21397 whole entry)
Kind of series: Inhibition of recombinant human MAO-A expressed in baculovirus infected BTI-TN- 5B1-4 insect cells using kynuramine as substrate preincubated for 10 mins in presence of substrate followed by enzyme addition and measured every minute for 30 mins by spectrophotometry analysis. Put shortly: as §1

Series [7] has as its system MCF7. The series is described as follows: Cytotoxicity against human MCF7 cells incubated for 24 to 48 hrs by Celltiter-Glo assay. Type of series: cell-based. Background: ATP-based viability assays read luminescence as a measure of living cells.
For series [8], the system named is HUVEC. Kind of series: Cytotoxicity against HUVEC cells at 10 uM incubated for 24 to 48 hrs by Celltiter-Glo assay relative to control. Conditions: human, time 24-48 hrs. The series is classed as cell-based. A digest of the protocol: (§3)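 Cells (HEK-293, HUVEC, MCF-7) exposed to test compounds at 10 μM for 24 h; cytotoxicity read in triplicate with a luminescence kit measuring intracellular ATP levels.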

The subject of series [9] is SH-SY5Y. Kind of series: Protection against iron(III)-induced damage in human SH-SY5Y cells assessed as increase in lysosomal activity at 10 uM pretreated for 30 mins followed by iron(III) treatment after 24 hrs by NR uptake assay relative to control. Type of series: functional. As to conditions: time 24.5 hrs. A digest of the protocol:
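Differentiated SH-SY5Y cells were pretreated with compounds at 1 or 10 μM for 30 min, then exposed to iron(III) at 1000 or 1500 μM for 24 h. Viability was read by neutral red uptake. Mean ± SD of three independent experiments, two-way ANOVA.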

Series [10] concerns Caco-2. Kind of series: Cytotoxicity against human Caco-2 cells assessed as effect on cell viability at 1 to 10 uM measured after 24 hrs by MTT assay. The series is classed as cell-based. As to conditions: caco-2, 24 h, dose 1-10 µM. Put shortly:
as §2

Series [11] deals with HEK293. Kind of series: Cytotoxicity against HEK293 cells at 10 uM incubated for 24 to 48 hrs by Celltiter-Glo assay relative to control. The series is classed as cell-based. As to conditions: human, hek293, 10 µM, time 24-48 hrs. A digest of the protocol: as §3
The test system of series [12] is HUVEC. The series is described as follows: Cytotoxicity against HUVEC cells incubated for 24 to 48 hrs by Celltiter-Glo assay. Conditions: huvec. The series is classed as cell-based, Homo sapiens.
In a further series the target is hERG (Homo sapiens, UniProt Q12809). The series is described as follows: Inhibition of human ERG at 10 uM incubated for 2 hrs by fluorescence polarization assay relative to control. Put shortly: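 hERG binding was measured by fluorescence polarization, using a homogenized membrane preparation containing hERG plus a fluorescent tracer. A drop in FP signal from tracer displacement was read as inhibition. Compounds were tested at 10 μM.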
A general note: Fluorescence polarisation rises when a labelled molecule tumbles more slowly, as on binding a larger partner.

Series [13] deals with HEK293. The series is described as follows: Cytotoxicity against HEK293 cells incubated for 24 to 48 hrs by Celltiter-Glo assay. Type of series: cell-based, Homo sapiens.
In series [14] the test system is MCF7. Kind of series: Cytotoxicity against human MCF7 cells at 10 uM incubated for 24 to 48 hrs by Celltiter-Glo assay relative to control. The series is classed as cell-based. As to conditions: mcf7, 10 µM, time 24-48 hrs. A digest of the protocol:
as §3

In series [15] the target is T2, Amine oxidase [flavin-containing] B. The series is described as follows: Time dependent inhibition of recombinant human MAO-B expressed in baculovirus infected BTI-TN- 5B1-4 insect cells assessed as increase in enzyme activity at IC80 measured after 120 mins. As to conditions: bti-tn-5b1-4, 2 h.
Series [16] addresses ATP-dependent translocase ABCB1 (Homo sapiens, UniProt P08183). Kind of series: Modulation of P-gp-mediated Rhodamine-123 efflux in human Caco-2 cells assessed as Rhodamine-123 accumulation at 10 uM pretreated for 30 mins in presence or absence of Zos followed by Rho-123 addition and measured after 90 mins by fluorescence spectroscopy. Type of series: cell-based. Conditions: caco-2, 2 h, time 120 min. A digest of the protocol: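 Caco-2 cells were exposed to compounds at 10 μM during incubation with the P-gp substrate rhodamine 123 (5 μM). Zosuquidar served as the specific P-gp inhibitor. Cellular rhodamine 123 was read by fluorescence spectroscopy. Mean ± SEM of at least three independent experiments in triplicate.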

The target in series [17] is T2, Amine oxidase [flavin-containing] B. Kind of series: Mixed-type inhibition of recombinant human MAO-B expressed in baculovirus infected BTI-TN- 5B1-4 insect cells at 1 to 5 nM using varying levels of kynuramine as substrate by Lineweaver-Burk plot analysis. As to conditions: dose 1-5 nM. A digest of the protocol: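 Initial rates of hMAO-B activity were measured at six kynuramine concentrations (10−100 μM), without inhibitor and at three inhibitor concentrations. Kinetic parameters were read from a double-reciprocal Lineweaver−Burk plot. An Ackermann−Potter plot of total enzyme concentration was also constructed.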

Some results are limits rather than exact numbers.

hERG, sequence (Q12809 whole entry): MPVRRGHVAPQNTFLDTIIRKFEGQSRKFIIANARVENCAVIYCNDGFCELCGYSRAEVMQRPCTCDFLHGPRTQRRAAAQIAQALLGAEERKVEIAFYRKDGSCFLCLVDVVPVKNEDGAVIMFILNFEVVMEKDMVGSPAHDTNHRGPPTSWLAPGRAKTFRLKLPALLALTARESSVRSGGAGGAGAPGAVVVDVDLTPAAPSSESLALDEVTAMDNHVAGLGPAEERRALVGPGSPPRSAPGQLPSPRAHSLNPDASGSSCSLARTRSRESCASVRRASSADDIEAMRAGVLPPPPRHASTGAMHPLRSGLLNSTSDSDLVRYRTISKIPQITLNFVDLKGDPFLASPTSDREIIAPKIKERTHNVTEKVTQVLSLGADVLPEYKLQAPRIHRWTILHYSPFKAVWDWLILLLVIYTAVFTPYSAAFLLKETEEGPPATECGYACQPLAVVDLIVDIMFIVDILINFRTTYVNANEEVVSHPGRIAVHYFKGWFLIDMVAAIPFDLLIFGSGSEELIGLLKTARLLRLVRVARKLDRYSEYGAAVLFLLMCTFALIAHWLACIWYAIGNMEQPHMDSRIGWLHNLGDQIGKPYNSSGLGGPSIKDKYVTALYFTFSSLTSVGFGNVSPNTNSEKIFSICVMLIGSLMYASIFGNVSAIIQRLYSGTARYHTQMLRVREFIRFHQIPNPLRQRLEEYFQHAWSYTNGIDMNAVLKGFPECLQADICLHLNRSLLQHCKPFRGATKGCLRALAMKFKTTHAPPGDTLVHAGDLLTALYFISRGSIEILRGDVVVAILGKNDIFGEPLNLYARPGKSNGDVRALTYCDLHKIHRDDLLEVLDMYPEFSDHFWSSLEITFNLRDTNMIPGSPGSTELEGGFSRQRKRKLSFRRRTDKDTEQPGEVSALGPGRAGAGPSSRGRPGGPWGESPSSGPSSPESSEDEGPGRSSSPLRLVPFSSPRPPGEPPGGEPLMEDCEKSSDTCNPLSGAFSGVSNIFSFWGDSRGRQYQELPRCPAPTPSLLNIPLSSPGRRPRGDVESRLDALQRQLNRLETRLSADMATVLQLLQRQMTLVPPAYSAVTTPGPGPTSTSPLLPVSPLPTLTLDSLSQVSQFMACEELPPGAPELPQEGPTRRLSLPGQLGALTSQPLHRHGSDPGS
ATP-dependent translocase ABCB1, sequence (P08183 whole entry): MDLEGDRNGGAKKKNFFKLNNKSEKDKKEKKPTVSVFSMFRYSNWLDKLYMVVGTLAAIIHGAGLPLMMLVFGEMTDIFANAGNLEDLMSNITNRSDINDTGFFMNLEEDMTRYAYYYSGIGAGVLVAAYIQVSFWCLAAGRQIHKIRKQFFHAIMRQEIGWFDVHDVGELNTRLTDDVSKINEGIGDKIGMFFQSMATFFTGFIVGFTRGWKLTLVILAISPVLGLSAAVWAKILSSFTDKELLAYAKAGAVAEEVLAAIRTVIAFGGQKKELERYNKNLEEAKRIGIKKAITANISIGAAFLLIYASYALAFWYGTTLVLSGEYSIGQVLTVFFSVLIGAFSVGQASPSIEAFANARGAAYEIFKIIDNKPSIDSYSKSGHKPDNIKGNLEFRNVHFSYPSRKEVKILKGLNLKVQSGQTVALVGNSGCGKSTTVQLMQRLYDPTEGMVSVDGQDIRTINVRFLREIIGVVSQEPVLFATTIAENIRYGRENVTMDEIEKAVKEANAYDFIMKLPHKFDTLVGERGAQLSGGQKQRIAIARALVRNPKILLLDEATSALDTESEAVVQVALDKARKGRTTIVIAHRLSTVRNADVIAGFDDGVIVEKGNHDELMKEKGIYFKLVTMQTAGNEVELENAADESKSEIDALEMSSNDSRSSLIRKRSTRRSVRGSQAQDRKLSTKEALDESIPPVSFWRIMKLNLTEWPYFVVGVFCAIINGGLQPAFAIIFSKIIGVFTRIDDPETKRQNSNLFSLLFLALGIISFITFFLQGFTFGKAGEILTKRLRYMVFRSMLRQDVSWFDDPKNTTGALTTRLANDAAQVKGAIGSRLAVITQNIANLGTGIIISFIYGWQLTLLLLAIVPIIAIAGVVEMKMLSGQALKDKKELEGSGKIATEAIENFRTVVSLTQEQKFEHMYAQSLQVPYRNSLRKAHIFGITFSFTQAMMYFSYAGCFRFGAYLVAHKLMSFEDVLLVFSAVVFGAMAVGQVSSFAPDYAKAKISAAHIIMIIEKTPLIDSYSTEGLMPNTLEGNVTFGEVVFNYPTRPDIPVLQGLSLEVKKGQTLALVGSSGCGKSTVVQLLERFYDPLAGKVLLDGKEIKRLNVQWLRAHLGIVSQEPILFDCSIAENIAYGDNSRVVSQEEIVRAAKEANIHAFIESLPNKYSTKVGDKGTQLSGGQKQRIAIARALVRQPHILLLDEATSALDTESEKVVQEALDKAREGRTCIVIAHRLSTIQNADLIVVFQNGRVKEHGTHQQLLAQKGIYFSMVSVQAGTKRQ

As usually defined, the inhibition is the share of the control response that was lost under treatment. For orientation: IC50 means the concentration that inhibits the measured activity by half. Regarding `O=C(Nc1cccc(Cl)c1)c1cc2ccccc2oc1=O`, the Activity result with SH-SY5Y [1] is recorded as “Non-Toxic”; in the series with Caco-2 [2] it was 93.5%; in the series on SH-SY5Y [4], 71.8%; in the series on SH-SY5Y [5], 79.5%. The inhibition at 0.5 h, 10 µM at MAO-A was 13.5%. For the same compound, in series [3], the IC50 was determined as 10.2 nM. Moreover, the Ratio IC50 in the series filed under Homo sapiens was above 985.

Take `O=C(Nc1cccc(Cl)c1)C1=Cc2ccccc2OC1`: the Activity entry was “Non-Toxic” in the series on SH-SY5Y [1] and 88.3% in the series on Caco-2 [2]. The IC50 in series [6] came out at 11700 nM; in [3], 26.4 nM. The Ratio IC50 in the series listed under Homo sapiens was determined as 444.

For `O=C(Nc1cccc(Cl)c1)c1csc2ccccc2c1=O`, the 50% inhibitory concentration (IC50) result with MCF7 [7] is “Not Active”; in the series on HUVEC [12] it was “Not Active”; in series [3], 1.52 nM; with HEK293 [13] it was “Not Active”. Further, the Activity is reported as below 10% with HUVEC [8]; “Non-Toxic” in the series with SH-SY5Y [1]; 63% with SH-SY5Y [9]; “Non-Toxic” in the series on Caco-2 [10]; below 10% with HEK293 [11]; below 10% with MCF7 [14]. The Activity result in series [16] is “Not Active”. In addition, the inhibition at 0.5 h, 10 µM at MAO-A stood at 0.7%. At hERG, the inhibition at 2 h, 10 µM was below 10%. The TDI entry in series [15] is reported as “Active”. Moreover, the Ratio IC50 in the series filed under Homo sapiens is above 6570. The “inhibition (INH)” value in series [17] is reported as “Active”.
